Activity calls are given as the source filed them. The calls are words filed in the database; no cut-off is given here.
Key:
[1] = molecular target: Serine/threonine-protein kinase PINK1, mitochondrial (Homo sapiens) (UniProt Q9BXM7); experiment: Activation of PINK1 in human HeLa cells transfected with Parkin assessed as prevention of OPA1 cleavage at 50 uM incubated for 1 hr by Western blot analysis; assay type: cell-based
Procedure, shortened: (§1)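 HeLa cells transfected with Parkin were exposed to 50 μM compound for 1 h, with 10 μM CCCP for 3 h as a control. Cells were then lysed and immunoblotted for pSer65 Parkin, total Parkin, OPA1 and GAPDH (loading control). Untreated transfected and untransfected cells were included. Blots are representative of three repeat experiments.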

[2] = molecular target: Serine/threonine-protein kinase PINK1, mitochondrial (Homo sapiens) (UniProt Q9BXM7); experiment: Activation of PINK1 in human HeLa cells transfected with Parkin assessed as increase in Parkin phosphorylation at serine 65 at 50 uM incubated for 1 hr by Western blot analysis; assay type: cell-based; procedure, shortened: as §1
HeLa [3] = experiment: Induction of mitophagy in human HeLa cells transfected with YFP-Parkin assessed as parkin localization in mitochondria at 50 uM preincubated for 24 hrs followed by CCCP stimulation and measured after 1 hr hr by Hoechst 33258 staining based immunofluorescence analysis; assay type: functional, cell-based
Procedure, shortened: (§2)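 YFP-Parkin HeLa cells were pretreated with 50 μM compound for 24 h, then given 10 μM CCCP or niclosamide for 1 h. Cells were fixed in chilled 4% PFA, permeabilised with 0.1% Triton, blocked in BSA, then immunostained overnight at 4 °C for pSer65-Ub and TOM20 with Hoechst. YFP-Parkin was imaged by confocal microscopy (40× oil). pUb mitochondrial localisation was quantified from images.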

[4] = molecular target: T1, Serine/threonine-protein kinase Pink1, mitochondrial (Tribolium castaneum) (UniProt D6WMX4); experiment: Inhibition of recombinant Tribolium castaneum PINK1 using human Parkin as substrate assessed as substrate phosphorylation upto 100 uM
T1 sequence (whole entry): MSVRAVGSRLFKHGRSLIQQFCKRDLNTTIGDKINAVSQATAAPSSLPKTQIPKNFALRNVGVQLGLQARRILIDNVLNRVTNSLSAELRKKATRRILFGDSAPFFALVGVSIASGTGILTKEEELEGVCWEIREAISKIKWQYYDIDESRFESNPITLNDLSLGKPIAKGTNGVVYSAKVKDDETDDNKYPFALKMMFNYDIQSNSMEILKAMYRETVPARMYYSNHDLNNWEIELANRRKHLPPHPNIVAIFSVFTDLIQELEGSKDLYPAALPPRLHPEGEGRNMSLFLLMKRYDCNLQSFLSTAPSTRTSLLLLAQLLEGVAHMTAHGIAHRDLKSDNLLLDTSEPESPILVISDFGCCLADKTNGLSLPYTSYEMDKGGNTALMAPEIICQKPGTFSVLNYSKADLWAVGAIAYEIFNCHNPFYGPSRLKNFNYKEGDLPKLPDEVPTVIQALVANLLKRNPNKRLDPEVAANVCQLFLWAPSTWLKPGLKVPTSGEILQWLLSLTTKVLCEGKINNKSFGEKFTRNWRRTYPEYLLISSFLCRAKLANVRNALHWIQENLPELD

HeLa [5] = experiment: Inhibition of CCCP-induced ubiquitin phosphorylation at serine 65 residue in human HeLa cells transfected with YFP-Parkin at 50 uM preincubated for 24 hrs followed by CCCP stimulation and measured after 1 hr hr by Hoechst 33258 staining based immunofluorescence analysis; assay type: cell-based; conditions: time 25.0 hrs; procedure, shortened: as §2
MEF [6] = experiment: Induction of mitophagy in PINK1 knockout mouse immortalized MEF cells overexpressing HA-tagged Parkin assessed as increase in mitophagy at 5 uM incubated for 16 hrs by flow cytometry analysis; assay type: functional, cell-based
Procedure, shortened: (§3)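 Immortalised MEFs from PINK1 WT or KO mito-QC littermate embryos, overexpressing HA-Parkin, were treated for 16 h. Cells were trypsinised, fixed in 3.7% formaldehyde/200 mM HEPES pH 7.0 and analysed by flow cytometry (≥2 × 10^4 cells). Living cells were gated on scatter, and the untreated-condition gate was applied to all conditions. Percent cells undergoing mitophagy was taken from the GFP/mCherry ratio; n = 3, two-way ANOVA with Sidak test.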

[7] = molecular target: T1, Serine/threonine-protein kinase Pink1, mitochondrial (Tribolium castaneum); experiment: Inhibition of recombinant Tribolium castaneum PINK1 using human ubiquitin as substrate assessed as substrate phosphorylation upto 100 uM
HeLa [8] = experiment: Induction of mitophagy in YFP-Parkin-transfected human HeLa cells assessed as effect on ubiquitin phosphorylation at 50 uM incubated for 24 hrs by Hoechst 33258 staining based immunofluorescence analysis; assay type: functional, cell-based
Procedure, shortened: (§4)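 YFP-Parkin-transfected HeLa cells were left untreated or exposed to 50 μM compound alone for 24 h. Cells were PFA-fixed, Triton-permeabilised and immunostained for pSer65-Ub and TOM20 with Hoechst. Confocal imaging assessed mitochondrial fragmentation, YFP-Parkin localisation and ubiquitin phosphorylation.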

HeLa [9] = experiment: Induction of mitophagy in human HeLa cells transfected with YFP-Parkin assessed as effect on Parkin localization at 50 uM incubated for 24 hrs by Hoechst 33258 staining based immunofluorescence analysis; assay type: functional, cell-based; procedure, shortened: as §4
MEF [10] = experiment: Induction of mitophagy in wild-type PINK1 harboring mouse immortalized MEF cells overexpressing HA-tagged Parkin assessed as increase in mitophagy at 5 uM incubated for 16 hrs by flow cytometry analysis; assay type: functional, cell-based; procedure, shortened: as §3
HeLa [11] = experiment: Induction of mitophagy in human HeLa cells transfected with YFP-Parkin assessed as effect on mitochondrial fragmentation at 50 uM incubated for 24 hrs by Hoechst 33258 staining based immunofluorescence analysis; assay type: functional, cell-based; procedure, shortened: as §4
[12] = molecular target: Serine/threonine-protein kinase PINK1, mitochondrial (Mus musculus) (UniProt Q99MQ3); experiment: Activation of mouse PINK1 in mouse astrocytes assessed ubiquitin serine 65 phosphorylation at 50 uM preincubated for 24 hrs followed by valinomycin treatment for 5 hrs by ELISA; assay type: cell-based; conditions: Astrocyte, time 29.0 hrs
Procedure, shortened: (§5)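 Primary cortical astrocytes came from postnatal day 3 C57BL/6J pups and were used at 70–90% confluence (7–10 days in vitro). Lysates (HEPES/NP-40 lysis, pellet resuspended in RIPA) went to pS65-Ub ELISA. Signal was normalised per μg protein (BCA); mean ± SEM, n = 8.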

[13] = molecular target: Serine/threonine-protein kinase PINK1, mitochondrial (Mus musculus) (UniProt Q99MQ3); experiment: Activation of mouse PINK1 in mouse astrocytes assessed increase in ubiquitin serine 65 phosphorylation at 50 uM incubated for 24 hrs by ELISA analysis; assay type: cell-based; conditions: Astrocyte, filed as activator; procedure, shortened: as §5
[14] = molecular target: Serine/threonine-protein kinase PINK1, mitochondrial (Homo sapiens) (UniProt Q9BXM7); experiment: Activation of human PINK1 in human HeLa cells overexpressing Parkin assessed as phosphorylation of ubiquitin at serine 65 at 50 uM and measured after 24 hr by Western blot analysis; assay type: cell-based
Procedure, shortened: (§6)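 Parkin-transfected HeLa cells received 50 μM compound for 24 h. They were then either lysed directly or given 10 μM CCCP for 3 h before lysis. Lysates were immunoblotted for Ser65-phosphorylated ubiquitin, OPA1 cleavage and GAPDH. Untreated transfected and untransfected cells served as references.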

HeLa [15] = experiment: Inhibition of ubiquitin phosphorylation in CCCP stimulated human HeLa cells overexpressing Parkin assessed as reduction in CCCP-induced ubiquitin phosphorylation at serine 65 at 50 uM preincubated for 24 hrs followed by CCCP stimulation for 3 hr by Western blot analysis; assay type: cell-based; conditions: time 27.0 hrs; procedure, shortened: as §6

Serine/threonine-protein kinase PINK1, mitochondrial (Homo sapiens), sequence (Q9BXM7 whole entry): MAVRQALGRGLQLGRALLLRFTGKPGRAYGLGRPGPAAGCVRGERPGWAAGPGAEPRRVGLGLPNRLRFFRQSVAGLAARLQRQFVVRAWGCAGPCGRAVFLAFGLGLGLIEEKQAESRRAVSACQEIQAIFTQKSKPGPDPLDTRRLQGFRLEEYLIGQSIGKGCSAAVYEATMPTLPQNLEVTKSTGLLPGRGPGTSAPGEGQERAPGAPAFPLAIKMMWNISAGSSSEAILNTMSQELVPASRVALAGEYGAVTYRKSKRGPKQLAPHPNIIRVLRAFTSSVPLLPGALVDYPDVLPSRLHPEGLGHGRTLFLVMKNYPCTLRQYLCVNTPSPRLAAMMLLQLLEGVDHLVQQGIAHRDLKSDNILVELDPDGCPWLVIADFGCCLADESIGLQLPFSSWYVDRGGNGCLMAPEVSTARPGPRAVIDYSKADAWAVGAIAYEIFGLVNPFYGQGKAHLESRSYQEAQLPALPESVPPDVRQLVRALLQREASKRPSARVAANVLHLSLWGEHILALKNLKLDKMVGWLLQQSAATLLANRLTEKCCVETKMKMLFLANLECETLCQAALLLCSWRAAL
Serine/threonine-protein kinase PINK1, mitochondrial (Mus musculus), sequence (Q99MQ3 whole entry): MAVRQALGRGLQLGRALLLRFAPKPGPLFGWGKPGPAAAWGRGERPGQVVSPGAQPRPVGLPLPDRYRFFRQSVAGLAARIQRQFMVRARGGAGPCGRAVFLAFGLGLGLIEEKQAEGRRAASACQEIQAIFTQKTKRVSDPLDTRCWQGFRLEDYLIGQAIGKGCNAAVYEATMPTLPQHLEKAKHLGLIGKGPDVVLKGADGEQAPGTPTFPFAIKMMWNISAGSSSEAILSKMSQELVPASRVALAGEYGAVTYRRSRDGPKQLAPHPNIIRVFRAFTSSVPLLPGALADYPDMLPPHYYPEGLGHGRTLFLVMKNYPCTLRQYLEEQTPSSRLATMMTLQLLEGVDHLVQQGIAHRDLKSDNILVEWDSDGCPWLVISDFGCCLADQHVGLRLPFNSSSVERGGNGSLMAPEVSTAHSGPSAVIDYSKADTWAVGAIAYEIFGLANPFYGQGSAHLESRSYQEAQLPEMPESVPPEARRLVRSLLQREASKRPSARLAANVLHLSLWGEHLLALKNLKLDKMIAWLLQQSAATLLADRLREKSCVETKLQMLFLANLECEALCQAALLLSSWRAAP

Row | Structure (SMILES) | Activity [1] | Activity ([2]; filed as activator) | Activity [2] | other results
1 | OC[C@H]1O[C@@H](n2cnc3c(NCc4ccccc4)ncnc32)[C@H](O)[C@@H]1O | inactive | Active | – | Activity (HeLa [3]): Active; inhibition [4]: inactive; inhibition (HeLa [5]): Active; Activity (MEF [6]): inactive; inhibition [7]: inactive; Activity (HeLa [8]): inactive; Activity (HeLa [9]): inactive; Activity (MEF [10]): Active; Activity (HeLa [11]): inactive; Activity [12]: inactive; Activity [13]: Active
2 | CC(C)Nc1ncnc2c1ncn2[C@@H]1O[C@H](CO)[C@@H](O)[C@H]1O | inactive | Active | – | –
3 | OC[C@H]1O[C@@H](n2cnc3c(NCCc4ccc(O)cc4)ncnc32)[C@H](O)[C@@H]1O | inactive | Active | – | –
4 | c1nc(NC2CCCC2)c2nc[nH]c2n1 | – | – | inactive | –
5 | OC[C@H]1O[C@@H](n2cnc3c(NC4CCCC4)ncnc32)[C@H](O)[C@@H]1O | inactive | Active | – | –
6 | CNc1ncnc2[nH]cnc12 | – | – | inactive | –
7 | c1ccc(CNc2ncnc3[nH]cnc23)cc1 | – | – | inactive | –
8 | CC(C)(C)CNc1ncnc2c1ncn2[C@@H]1O[C@H](CO)[C@@H](O)[C@H]1O | inactive | – | inactive | –
9 | O=P(O)(O)OP(=O)(O)OP(=O)(O)OC[C@H]1O[C@@H](n2cnc3c(NCc4ccco4)ncnc32)[C@H](O)[C@@H]1O | – | – | – | Activity [14]: inactive; inhibition (HeLa [15]): inactive

From ChEMBL document CHEMBL5352504, “PINK1-Dependent Mitophagy Inhibits Elevated Ubiquitin Phosphorylation Caused by Mitochondrial Damage” (J Med Chem, 2023)
